For data set [1], the species on record is Homo sapiens. The data set can be described thus: Stability in human plasma assessed as hydrolysis half life.
The test system of data set [2] is Plasma. The experiment in a line: Stability in human plasma assessed as aspirin production at pH 7.4. The format is ADME, cell-free. Put shortly:
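Test ester incubated in dilute (10%) buffered human plasma, pH 7.4, 37 °C. Products (parent ester, deacetylated salicylate ester, aspirin, salicylic acid) were followed over time by RP-HPLC with PDA detection; salicylate esters read at 296 nm. Disappearance fitted to pseudo-first-order kinetics, half-life = 0.693/k_obs. Aspirin yield expressed on a molar basis.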

This is an account of results in ChEMBL document CHEMBL1139206, “Evaluation of nitrate-substituted pseudocholine esters of aspirin as potential nitro-aspirins” (Bioorg Med Chem Lett, 2007).

Each structure is given as a SMILES string.

A word on the half-life: it is the time in which the quantity being followed falls by half. For `CC(=O)Oc1ccccc1C(=O)OCCO[N+](=O)[O-]`, the half-life in data set [1] is 1.6 min. For the same molecule, in data set [2], the Activity was below 0.5%.

Turning to `CC(=O)Oc1ccccc1C(=O)OC(C)CO[N+](=O)[O-]` (configuration not stated), the half-life in data set [1] is 1.47 min. Moreover, the Activity in data set [2] is on record as below 0.5%.

As to `CC(=O)Oc1ccccc1C(=O)OCC(=O)N(C)CCO[N+](=O)[O-]`, in data set [1], the half-life is 1.17 min. For the same molecule, the Activity in data set [2] is listed as below 0.5%.

On to `CCN(CCO[N+](=O)[O-])C(=O)COC(=O)c1ccccc1OC(C)=O`, for which the half-life in data set [1] was 1.03 min. The Activity in data set [2] is below 0.5%.

With `CCCN(CCO[N+](=O)[O-])C(=O)COC(=O)c1ccccc1OC(C)=O`, the half-life in data set [1] was 1.15 min. In data set [2], the Activity is reported as below 0.5%.

Take `CC(=O)Oc1ccccc1C(=O)OCC(=O)N(CCO[N+](=O)[O-])CC[N+](=O)[O-]`: the half-life in data set [1] was 6.12 min. Further, in data set [2], the Activity was below 0.5%.

As to `CC(=O)Oc1ccccc1C(=O)OCCN(C)CCO[N+](=O)[O-]`, the half-life in data set [1] was 0.35 min. Further, the Activity in data set [2] was below 0.5%.

`CCN(CCOC(=O)c1ccccc1OC(C)=O)CCO[N+](=O)[O-]`: the half-life in data set [1] is 1.05 min. Also, the Activity in data set [2] is on record as below 0.5%.

For the molecule `CCCN(CCOC(=O)c1ccccc1OC(C)=O)CCO[N+](=O)[O-]`, in data set [1], the half-life is 0.65 min. For the same molecule, the Activity in data set [2] was 9.2%.

Consider `CC(=O)Oc1ccccc1C(=O)OCCN(CCO[N+](=O)[O-])CCO[N+](=O)[O-]`, for which the half-life in data set [1] was 1.12 min. The Activity in data set [2] is below 0.5%.

Regarding `CC(=O)Oc1ccccc1C(=O)OCCCO[N+](=O)[O-]`, the half-life in data set [1] is 2.23 min. The Activity in data set [2] is below 0.5%.
